{
  "source": "paper PMC4831591",
  "about": "(International Journal of Nanomedicine, 2016)",
  "key": {"H22 cells": {"test_system": "H22 cells", "assay": "In vitro cytotoxicity, MTT assay", "type": "cell-based, murine", "conditions": "n=3", "procedure,_shortened": "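Log-phase H22 cells seeded at 10^4/well, grown 24 h, medium renewed. Treated at 0.8, 4, 20, 100, 500 μg/mL for 24 or 48 h; blank liposomes at matched concentrations. MTT (5 mg/mL stock in PBS) added for 4 h, formazan dissolved in DMSO, A490 read. Inhibition rate = (1 − A490 treated/A490 untreated)×100.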"}, "[1]": {"assay": "In vitro drug-release assay by dialysis", "type": "physicochemical", "conditions": "37°C, PBS pH 7.4, 48 hours, n=3", "procedure,_shortened": "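Dialysis in 2,000 Da MWCO bag against PBS pH 7.4, stirred 48 h at 37±0.5°C. Medium sampled at time points and replaced. Total drug found by methanol disruption of liposomes. Quantified by HPLC: C18 column, methanol/0.025 M KH2PO4 (11:89, pH 3 with H3PO4), 1.0 mL/min, UV 210 nm; n=3.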"}, "H22 tumor-bearing mice": {"test_system": "H22 tumor-bearing mice", "assay": "In vivo antineoplastic activity in H22 tumor-bearing mice", "conditions": "2 mg/kg per day, days 1–9, measured on day 10, n=10", "procedure,_shortened": "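H22 cells in saline (1×10^7/mL) injected subcutaneously in right hind limb on day 0. Mice randomized to PBS control or treatment, 2 mg/kg tail vein daily on days 1–9 (n=10). Tumor volume by caliper and body weight daily. Killed day 10 and tumors excised and weighed. IRw = (1 − Wdrug/Wcontrol)×100.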"}, "[2]": {"assay": "Biodistribution study in H22 tumor-bearing mice", "type": "in vivo", "conditions": "n=6; for AUC0–8 / Cmax / t½: 2 mg/kg intravenous", "procedure,_shortened": "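Subcutaneous H22 model: ascites cells from donor mice diluted in saline to 1×10^7/mL and injected into right hind limb (~0.1 mL/10 g). At ~300 mm3 tumor, mice randomized; single tail-vein 2 mg/kg; killed at 1, 2, 4, 8 h (n=6). Tumor and organs rinsed, weighed, homogenized 1:4 w/v in saline. HCl/IS/acetone extraction; FDA-validated LC-MS/MS. Noncompartmental AUC0–8, Cmax; Te = AUC target/(target+untargeted)×100.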"}},
  "data": [
    {"compound": "O=C(O)[C@@H]1[C@H](C(=O)O)[C@H]2CC[C@@H]1O2", "note": "[DM-NCTD, diacid metabolite of norcantharidin]", "values": [
      {"measurement": "IC50 on H22 cell lines", "setting": "H22 cells; 24 hours", "result": "39.6 ± 1.20", "unit": "µg/mL"},
      {"measurement": "IC50 on H22 cell lines", "setting": "H22 cells; 48 hours", "result": "30.0 ± 1.73", "unit": "µg/mL"},
      {"measurement": "In vitro release of DM-NCTD", "setting": "[1]", "result": "quickly and completely released"},
      {"measurement": "Tumor weight", "setting": "H22 tumor-bearing mice", "result": "1.02 ± 0.3", "unit": "g"},
      {"measurement": "IRw (inhibition rate on tumor weight)", "setting": "H22 tumor-bearing mice; vs PBS control", "result": 30.14, "unit": "%"},
      {"measurement": "Time at which the highest concentrations were achieved in tissues and tumors", "setting": "[2]; 2 mg/kg tail vein", "result": 2, "unit": "h"},
      {"measurement": "AUC0–8", "setting": "[2]; heart", "result": "116.98±10.63", "unit": "ng⋅h/mL"},
      {"measurement": "Cmax", "setting": "[2]; heart", "result": "24.08 ± 2.39", "unit": "ng/mL"},
      {"measurement": "t½", "setting": "[2]; heart", "result": "110 ± 15", "unit": "min"},
      {"measurement": "AUC0–8", "setting": "[2]; kidney", "result": "1,283.72±66.1 ng⋅h/mL"},
      {"measurement": "Cmax", "setting": "[2]; kidney", "result": "427.14 ± 20.81", "unit": "ng/mL"},
      {"measurement": "t½", "setting": "[2]; kidney", "result": "56.4 ± 16.8", "unit": "min"},
      {"measurement": "AUC0–8", "setting": "[2]; liver", "result": "1,481.15±51.3 ng⋅h/mL"},
      {"measurement": "Cmax", "setting": "[2]; liver", "result": "330.15 ± 13.96", "unit": "ng/mL"},
      {"measurement": "t½", "setting": "[2]; liver", "result": "56.4 ± 13.2", "unit": "min"},
      {"measurement": "AUC0–8", "setting": "[2]; lung", "result": "266.17±13.55", "unit": "ng⋅h/mL"},
      {"measurement": "Cmax", "setting": "[2]; lung", "result": "73.43 ± 6.17", "unit": "ng/mL"},
      {"measurement": "t½", "setting": "[2]; lung", "result": "90.6 ± 19.2", "unit": "min"},
      {"measurement": "AUC0–8", "setting": "[2]; spleen", "result": "740.09±25.16", "unit": "ng⋅h/mL"},
      {"measurement": "Cmax", "setting": "[2]; spleen", "result": "340.11 ± 17.74", "unit": "ng/mL"},
      {"measurement": "t½", "setting": "[2]; spleen", "result": "53.4 ± 1.2", "unit": "min"},
      {"measurement": "AUC0–8", "setting": "[2]; tumor", "result": "223.18±17.56", "unit": "ng⋅h/mL"},
      {"measurement": "Cmax", "setting": "[2]; tumor", "result": "54.57 ± 9.21", "unit": "ng/mL"},
      {"measurement": "t½", "setting": "[2]; tumor", "result": "61.2 ± 8.4", "unit": "min"}
    ]}
  ]
}
